What was measured:
Assay type in all cases: functional
[1] = system: Tetranychus cinnabarinus; test: Acaricidal activity against eggs of Tetranychus cinnabarinus (carmine spider mite) in sieva bean leaves assessed as mortality at 5 mg/kg at 25 +/-1 degC treated for 3 secs measured after 4 days; settings: 96 h
[2] = system: Mythimna separata; test: Stomach toxicity against fourth-instar larval stage of Mythimna separata (Oriental armyworm) in compound-pretreated corn leaves assessed as mortality at 600 mg/kg at 25 +/-1 degC after 4 days
Procedure, shortened: (§1)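 Foliar application to oriental armyworm. Single corn leaves were laid on moistened filter paper in Petri dishes. Bioassays were run at 25 ± 1 °C.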

[3] = system: Tetranychus cinnabarinus; test: Acaricidal activity against eggs of Tetranychus cinnabarinus (carmine spider mite) in sieva bean leaves assessed as mortality at 1 mg/kg at 25 +/-1 degC treated for 3 secs measured after 4 days; settings: 96 h
[4] = system: Ostrinia nubilalis; test: Stomach toxicity against third-instar larval stage of Ostrinia nubilalis (European corn borer) in corn leaves assessed as mortality at 600 mg/kg at 25 +/-1 degC treated for 3-5 secs before larval infestation after 4 days by leaf-dip method; settings: 96 h
Procedure, shortened: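 Corn leaf disks (about 5 cm) were dipped for 3–5 s and air-dried. Each disk was placed in a 7 cm glass vessel with 10 third-instar corn borer larvae. Percentage mortality was scored 4 days after treatment. Controls were acetone-treated leaves. Run at 25 ± 1 °C.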

[5] = system: Tetranychus cinnabarinus; test: Acaricidal activity against larvae of Tetranychus cinnabarinus (carmine spider mite) in sieva bean leaves assessed as mortality at 2.5 mg/kg at 25 +/-1 degC treated for 3 secs measured after 4 days; settings: 96 h
[6] = system: Tetranychus cinnabarinus; test: Acaricidal activity against larvae of Tetranychus cinnabarinus (carmine spider mite) in sieva bean leaves assessed as mortality at 1 mg/kg at 25 +/-1 degC treated for 3 secs measured after 4 days; settings: 96 h
[7] = system: Helicoverpa armigera; test: Stomach toxicity against third-instar larval stage of Helicoverpa armigerain compound-pretreated corn leaves assessed as mortality at 600 mg/kg at 25 +/-1 degC after 4 days by leaf-dip method
Procedure, shortened: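 Leaf-dip assay on cotton bollworm. Corn leaves were dipped in test solution and air-dried. The treated pieces were placed individually into 24-hole boxes. Run at 25 ± 1 °C.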

[8] = system: Tetranychus cinnabarinus; test: Acaricidal activity against larvae of Tetranychus cinnabarinus (carmine spider mite) in sieva bean leaves assessed as mortality at 0.5 mg/kg at 25 +/-1 degC treated for 3 secs measured after 4 days; settings: 96 h
[9] = system: Tetranychus cinnabarinus; test: Acaricidal activity against eggs of Tetranychus cinnabarinus (carmine spider mite) in sieva bean leaves assessed as mortality at 2.5 mg/kg at 25 +/-1 degC treated for 3 secs measured after 4 days; settings: 96 h
[10] = system: Tetranychus cinnabarinus; test: Acaricidal activity against eggs of Tetranychus cinnabarinus (carmine spider mite) in sieva bean leaves assessed as mortality at 0.5 mg/kg at 25 +/-1 degC treated for 3 secs measured after 4 days; settings: 96 h
[11] = system: Tetranychus cinnabarinus; test: Acaricidal activity against larvae of Tetranychus cinnabarinus (carmine spider mite) in sieva bean leaves assessed as mortality at 10 mg/kg at 25 +/-1 degC treated for 3 secs measured after 4 days; settings: 96 h
[12] = system: Tetranychus cinnabarinus; test: Acaricidal activity against larvae of Tetranychus cinnabarinus (carmine spider mite) in sieva bean leaves assessed as mortality at 5 mg/kg at 25 +/-1 degC treated for 3 secs measured after 4 days; settings: 96 h
[13] = system: Tetranychus cinnabarinus; test: Acaricidal activity against eggs of Tetranychus cinnabarinus (carmine spider mite) in sieva bean leaves assessed as mortality at 0.25 mg/kg at 25 +/-1 degC treated for 3 secs measured after 4 days; settings: 96 h
[14] = system: Plutella xylostella; test: Stomach toxicity against third-instar larval stage of Plutella xylostella (diamondback moth) in cabbage leaves assessed as mortality at 200 mg/kg at 25 +/-1 degC treated for 3 secs before larval infestation after 4 days by leaf-dip method; settings: 96 h
Procedure, shortened: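 Cabbage leaf disks (6 cm × 2 cm) were dipped in test solution for 3 s and air-dried. Each disk was placed in a glass tube and given seven third-instar diamondback moth larvae. Percentage mortality was scored after 4 days. Controls were water and dimethylformamide. Each treatment was done three times at 25 ± 1 °C.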

[15] = system: Mythimna separata; test: Stomach toxicity against fourth-instar larval stage of Mythimna separata (Oriental armyworm) in compound-pretreated corn leaves assessed as mortality at 50 mg/kg at 25 +/-1 degC after 4 days; procedure, shortened: as §1
[16] = system: Mythimna separata; test: Stomach toxicity against fourth-instar larval stage of Mythimna separata (Oriental armyworm) in compound-pretreated corn leaves assessed as mortality at 100 mg/kg at 25 +/-1 degC after 4 days; procedure, shortened: as §1

Row | SMILES | mortality at 5 mg/kg [1] [%] | mortality at 600 mg/kg [2] [%] | mortality at 1 mg/kg [3] [%] | mortality at 600 mg/kg [4] [%] | mortality at 2.5 mg/kg [5] [%] | mortality at 1 mg/kg [6] [%] | mortality at 600 mg/kg [7] [%] | mortality at 0.5 mg/kg [8] [%] | mortality at 2.5 mg/kg [9] [%] | mortality at 0.5 mg/kg [10] [%] | mortality at 10 mg/kg [11] [%] | mortality at 5 mg/kg [12] [%] | mortality at 0.25 mg/kg [13] [%] | mortality at 200 mg/kg [14] [%] | mortality at 50 mg/kg [15] [%] | mortality at 100 mg/kg [16] [%]
1 | CCN(C(=O)C(=O)OC1=C(c2c(C)cc(C)cc2C)C(=O)OC12CCCC2)c1ccc(Br)cc1 | 100 | 80 | 90 | 40 | 100 | 90 | 30 | 50 | 100 | 60 | 100 | 100 | 40 |  |  | 
2 | Cc1cc(C)c(C2=C(OC(=O)C(=O)Oc3ccc(C(C)(C)C)cc3)C3(CCCC3)OC2=O)c(C)c1 | 90 | 80 | 50 | 10 | 90 | 60 | 10 | 40 | 70 |  | 100 | 90 |  |  |  | 
3 | Cc1cc(C)c(C2=C(OC(=O)C(=O)Oc3ccc(Cl)cc3)C3(CCCC3)OC2=O)c(C)c1 | 100 | 70 | 90 | 50 | 70 | 60 | 30 | 0 | 100 | 80 | 100 | 90 | 60 |  |  | 
4 | CCN(C(=O)C(=O)OC1=C(c2c(C)cc(C)cc2C)C(=O)OC12CCCC2)c1ccc(C(F)(F)F)cc1 | 100 | 50 | 90 | 30 | 80 | 50 | 10 | 40 | 90 | 80 | 100 | 100 | 60 |  |  | 
5 | CCN(C(=O)C(=O)OC1=C(c2c(C)cc(C)cc2C)C(=O)OC12CCCC2)c1ccccc1 | 100 | 40 | 90 | 40 | 90 | 80 | 40 | 60 | 100 | 50 | 100 | 100 | 30 |  |  | 
6 | Cc1cc(C)c(C2=C(OC(=O)C(=O)Oc3ccccc3)C3(CCCC3)OC2=O)c(C)c1 | 100 |  | 70 | 60 | 80 | 50 | 20 | 20 | 100 | 50 | 100 | 90 |  | 60 | 0 | 100
7 | CCN(C(=O)C(=O)OC1=C(c2c(C)cc(C)cc2C)C(=O)OC12CCCC2)c1ccc(C)cc1C | 100 | 30 | 70 | 20 | 90 | 60 | 20 | 20 | 90 | 30 | 100 | 100 |  |  |  | 
8 | Cc1cc(C)c(C2=C(OC(=O)C(=O)N(C)c3ccccc3)C3(CCCC3)OC2=O)c(C)c1 | 100 | 80 | 100 | 30 | 40 | 0 | 50 |  | 100 | 100 | 80 | 70 | 50 | 70 |  | 
9 | Cc1cc(C)c(C2=C(OC(=O)C(=O)N3CCCC3)C3(CCCC3)OC2=O)c(C)c1 | 70 | 40 |  | 30 |  |  | 30 |  | 30 |  | 40 | 0 |  |  |  | 
10 | CCN(CC)C(=O)C(=O)OC1=C(c2c(C)cc(C)cc2C)C(=O)OC12CCCC2 | 100 |  | 60 | 30 | 90 | 70 | 20 |  | 100 | 0 | 100 | 100 |  | 85 | 40 | 100
11 | C#CCOC(=O)C(=O)OC1=C(c2c(C)cc(C)cc2C)C(=O)OC12CCCC2 | 30 | 50 |  | 70 |  |  | 20 |  |  |  | 30 | 0 |  |  |  | 
12 | CCOC(=O)C(=O)OC1=C(c2c(C)cc(C)cc2C)C(=O)OC12CCCC2 | 20 | 80 |  | 20 |  |  | 10 |  |  |  | 50 | 0 |  | 70 |  | 

— ChEMBL document CHEMBL3045256, “Design, synthesis, structure, and acaricidal/insecticidal activity of novel spirocyclic tetronic acid derivatives containing an oxalyl moiety” (2011)
